Source: PubChem BioAssay
Only some compounds are listed: those with a hit (about 1.8% of all), similar ones and a draw of the others.
HTRA1 inhibitor – inhibitors of human serine peptidase HTRA1; Q92743; AID 504803; 340,000 tested, 0.5% active; recombinant HTRA1, FP-rhodamine activity-based probe, fluorescence polarization; inhibition, % at 5.96 µM; in the data active means inhibition above about 36%
SIAE primary – human SIAE inhibition, primary screen; inhibition, % at 9.66 µM; AID 1053197; 370,000 tested, 0.69% active; SIAE FP-Rh probe binding, fluorescence polarization;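 active means inhibition above a cutoff: mean of compounds within the control limits plus 3 SD of those, cut at about 17% in these data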
TCR CD3 inh – inhibitors of human TCR-CD3 interaction | TAMRA-labeled TCR probe fluorescence, biochemical | 360,000 tested, 0.37% active | inhibition, % at 9.4 µM; in the data active means inhibition above about 19%;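 further: recombinant mutant TCR 2C K166C tagged with TAMRA read by polarization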
DDE Tn7 FP inh – disrupts Tn7 cyclic peptide binding to fibrin D-Dimer-E complex; P02675; FP displacement of FITC-Tn7 peptide from fibrin DD(E); 0% = median of compound wells per plate; inhibition, % at 8.3 µM; 370,000 tested, 0.13% active;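 active means inhibition above the mean of compounds falling within the control limits plus 3 SD of them, cut at about 14% in these data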
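Assay system: Human fibrin DD(E) protein | Medium: Tris buffer with calcium and detergent, pH 7.8 | Reagent: 0.1 µM fluorescent Tn7 | Compound dosing: Single point at 8.3 µM | Times: 10 min preincubation, 3 h with tracer, room temperature | Detection: Fluorescence polarization of the labelled Tn7 tracer | Controls: Aha-Tn7 high control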
Tn6 DDE FP – DD(E)-Tn6 binding inhibition, primary FP screen | P02675 | Fibrin DD(E) TRITC-Tn6 fluorescence polarization displacement | inhibition, % at 8.3 µM | 370,000 tested, 0.21% active;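 active means inhibition above a per-campaign cutoff: mean of compounds within control limits plus 3 SD, cut at about 15% in these data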
mABHD4 FP – inhibitors of mouse ABHD4. Q8VD66. purified mABHD4, FP-Rh probe fluorescence polarization. inhibition, % at 8.92 µM. 370,000 tested, 0.54% active. AID 720543;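 active means inhibition exceeding the mean over every tested compound plus 3 SD, cut at about 30% in these data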
Target sequence (Q8VD66 whole entry, looked up): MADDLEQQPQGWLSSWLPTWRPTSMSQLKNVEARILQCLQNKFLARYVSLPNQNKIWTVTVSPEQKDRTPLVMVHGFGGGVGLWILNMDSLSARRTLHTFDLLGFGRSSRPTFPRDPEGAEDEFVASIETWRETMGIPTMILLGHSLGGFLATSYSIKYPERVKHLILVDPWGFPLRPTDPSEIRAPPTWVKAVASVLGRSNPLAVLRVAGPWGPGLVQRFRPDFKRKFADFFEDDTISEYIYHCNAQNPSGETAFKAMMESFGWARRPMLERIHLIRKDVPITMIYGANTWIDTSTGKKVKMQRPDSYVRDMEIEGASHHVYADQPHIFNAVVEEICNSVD
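system = mouse ABHD4 enzyme, wild type | medium = HEPES pH 7.0, NaCl, Pluronic buffer | also added = FP-Rh probe | incubation = Enzyme–compound pre-incubation 45 min, then probe 60 min, both 25 °C | technique = fluorescence polarization, excitation 525 nm, emission 598 nm, BODIPY TMR filters | controls = S159A mutant high control, sample median low control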
HTRA1 inh conf – HTRA1 (human) inhibition, confirmation | shares compounds with HTRA1 inhibitor | recombinant HTRA1, FP-rhodamine activity-based probe, fluorescence polarization | inhibition, % at 5.96 µM | 1,600 tested, 66% active;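 active means mean inhibition over three repeats above a set limit taken from the earlier primary screen, cut at about 37% in these data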;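 further: inhibitors block probe binding so polarization drops and inhibition rises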
Large screens that a line does not name were inactive (follow-up assays come after a bar, where shown); ! = a repeat was not active.

O=C1c2cccc(NCCNCCO)c2C(=O)c2cccc(NCCNCCO)c21	Tn6 DDE FP 47.9
CCOC(=O)C1=CN(Cc2cccc(-c3ccc4c(c3)OCO4)c2)S(=O)(=O)N(C)C1C (stereo not drawn)	none
O=C1C=CC(=O)C(CNc2ccc(C(=O)OCc3ccccc3)cc2)=C1	HTRA1 inhibitor 42, mABHD4 FP 36 | HTRA1 inh conf inactive
CCOC(=O)C1=C(C)OC(N)=C(C#N)C1c1cc(C)sc1C (stereo not drawn)	none
CCC1=NN(C(=O)c2cccc(Br)c2)C(O)(c2ccc(Br)cc2)C1 (stereo not drawn)	HTRA1 inhibitor 75 | HTRA1 inh conf 68
O=C(Oc1c(CN2CCOCC2)cc(Cl)c2cccnc12)c1ccccc1	HTRA1 inhibitor 36.7 | HTRA1 inh conf inactive
Cc1c2cc[n+](CCN3CCCCC3)cc2c(C)c2c1[nH]c1ccc(O)cc12	HTRA1 inhibitor 41 (no result: SIAE primary, TCR CD3 inh, DDE Tn7 FP inh, Tn6 DDE FP, mABHD4 FP) | HTRA1 inh conf 55
COc1ccc(/C=N\NC(=O)c2cc(O)c(O)c(O)c2)cc1COc1ccc(C(=O)OCC(C)C)cc1	HTRA1 inhibitor 58 | HTRA1 inh conf 55
C=CCn1c(SCC(=O)c2ccc(O)c(O)c2)nnc1-c1cccc(Cl)c1	HTRA1 inhibitor 56 | HTRA1 inh conf 73
c1coc(-c2nnc3n2N=C(c2ccc4c(c2)OCO4)CS3)c1	none (no result: HTRA1 inhibitor, TCR CD3 inh)
CC1CCC2(CCC(=O)N2CCCOC(=O)Nc2cccc(C(F)(F)F)c2)CC1 (stereo not drawn)	none (no result: HTRA1 inhibitor, TCR CD3 inh)
O=C(NNc1nc2ccc(Cl)cc2s1)c1cc(-c2cccs2)nc2ccccc12	HTRA1 inhibitor 42 | HTRA1 inh conf 56
O=C1CSC(=S)N1N=Cc1c[nH]c2ccc(Br)cc12	HTRA1 inhibitor 56 | HTRA1 inh conf 60
Cc1occc(=O)c1OC(=O)Nc1ccc(Cl)c(Cl)c1	TCR CD3 inh 73.3
Cc1ccc(NC(=S)N/N=C2\CC(C)(C)Oc3ccc(O)cc32)cc1	none
Cc1ccc(NCCN(C)C)c2c(=O)c3cc(O)ccc3sc12	none
Cc1[nH]oc(=O)c1N=Nc1ccc2[nH]c(=O)[nH]c2c1	none
Cc1ccc(S(=O)(=O)NCC(=O)OCN2C(=O)c3ccccc3C2=O)cc1	none (no result: HTRA1 inhibitor)
Cc1cc(C)c(S(=O)(=O)/N=C2\C=C(Nc3ccc(C(=O)O)cc3)C(=O)c3ccccc32)c(C)c1	HTRA1 inhibitor 59.7, SIAE primary 18.3, mABHD4 FP 71.1 | HTRA1 inh conf 52.2
COc1ccc(S(=O)(=O)N2CCC(C(=O)NCCC(=O)Nc3cccc(Cl)c3)CC2)cc1	none
CCOc1cc(CNc2ccc(N3CCCCC3)cc2)cc(Br)c1OCC(=O)NC(C)(C)C	HTRA1 inhibitor 45 | HTRA1 inh conf inactive
O=C(CN(c1cccc(Cl)c1)S(=O)(=O)c1ccc(Cl)cc1)NCc1ccccn1	none
O=c1nc(/C=C/c2ccc(O)c(O)c2)oc2ccccc12	HTRA1 inhibitor 72 (no result: SIAE primary, TCR CD3 inh, DDE Tn7 FP inh, Tn6 DDE FP, mABHD4 FP) | HTRA1 inh conf 76
Oc1ccc(CN2CCN(Cc3ccccc3)CC2)c2cccnc12	none
CC[n+]1ccc(C)c2cc(P(=O)(c3ccccc3)c3ccccc3)ccc21	HTRA1 inhibitor 44 | HTRA1 inh conf inactive
O=C(Nc1ccc(Cl)cn1)C1CCCN(c2ncnc3c2nc2n3CCCCC2)C1 (stereo not drawn)	none
O=C(/C=C/c1ccc(F)cc1)c1cc(Br)ccc1O	none
Cc1cccc(NC(=S)N/N=C/c2ccc([N+](=O)[O-])s2)c1	HTRA1 inhibitor 60 | HTRA1 inh conf 67
CCc1ccc2c(c1)C1(NN=C(c3ccc(C)cc3)S1)C(=O)N2 (stereo not drawn)	HTRA1 inhibitor 37 | HTRA1 inh conf 53
Cc1cc2ccccc2n1CCNC(=O)COc1ccccc1	HTRA1 inhibitor 49.1 | HTRA1 inh conf inactive
Oc1c(Cl)cc(CN2CCOCC2)c2cccnc12	HTRA1 inhibitor 41.1 | HTRA1 inh conf inactive
O=C1C(Cl)=C(N2CCCCC2)C(=O)C(Cl)=C1c1cnc(N2CCCCC2)s1	HTRA1 inhibitor 71 (no result: SIAE primary, TCR CD3 inh, DDE Tn7 FP inh, Tn6 DDE FP, mABHD4 FP) | HTRA1 inh conf inactive
O=C1NC(c2ccccc2)c2c(-c3ccccc3)n[nH]c21 (stereo not drawn)	none (no result: HTRA1 inhibitor)
CCOc1ccc(S(=O)(=O)N2CCC(C(=O)NCCc3ccccc3)CC2)cc1	none
CCCCc1cc(=O)oc2cc(C)cc(OCC(=O)NCc3ccccn3)c12	none
CN1CCN(c2nc(-c3ccccn3)nc3ccccc23)CC1	none
O=C(NCC1CCCN1S(=O)(=O)c1cccs1)c1ccccc1F (stereo not drawn)	none
CC(C1CC1)N(Cc1ccccc1)C(=O)NC(=O)c1cccc(F)c1 (stereo not drawn)	none
COc1ccc(OC)c(-c2c3cc(O)c(=O)cc-3oc3cc(O)c(O)cc23)c1	HTRA1 inhibitor 85 (no result: SIAE primary, TCR CD3 inh, DDE Tn7 FP inh, Tn6 DDE FP, mABHD4 FP) | HTRA1 inh conf 90
Nc1ccccc1NC1CCCCC1	HTRA1 inhibitor 41 | HTRA1 inh conf 48
CCOc1ccc2c(c1)-c1c(ssc1=S)C(C)(C)N2	HTRA1 inhibitor 46 (no result: SIAE primary, TCR CD3 inh, DDE Tn7 FP inh, Tn6 DDE FP, mABHD4 FP) | HTRA1 inh conf 61
CN(C)c1ccc(N/C=C/C(=O)c2ccc(F)cc2)cc1	HTRA1 inhibitor 53.0 (no result: SIAE primary, TCR CD3 inh, DDE Tn7 FP inh, Tn6 DDE FP, mABHD4 FP) | HTRA1 inh conf inactive
O=C(Nc1cccs1)Nc1ccc(Br)cc1F	SIAE primary 20.1
O=C(CSc1ncnc2ccccc12)Nc1ccc2c(c1)OCCO2	none
CCc1ccc(NC(=O)COC(=O)CC2CCCC2)cc1	none
COc1ccc(CC(C)NCC(O)c2ccc(O)c(NC=O)c2)cc1 (stereo not drawn)	TCR CD3 inh 26.6!
COc1cccc(CNC(=O)CCCN2C(=O)C(c3ccccc3)Oc3cccnc32)c1OC (stereo not drawn)	none
COc1ccc(CNC(=O)CN(C)Cc2ccc(C(C)(C)C)cc2)cc1	none
CCc1ccc(S(=O)(=O)/N=C2\C=C(Nc3ccc(O)cc3)C(=O)c3ccccc32)cc1	HTRA1 inhibitor 78.5 (no result: SIAE primary, TCR CD3 inh, DDE Tn7 FP inh, Tn6 DDE FP, mABHD4 FP) | HTRA1 inh conf 80.3
CC1=CC(=O)C(C(C)=Nc2ccccc2[N+](=O)[O-])C(=O)O1 (stereo not drawn)	none
O=C(NNC(=O)c1cc2ccccc2cc1O)Nc1ccccc1F	none
CCC(c1ccc(O)c(O)c1)C(CC)c1ccc(O)c(O)c1 (stereo not drawn)	HTRA1 inhibitor 59 (no result: SIAE primary, TCR CD3 inh, DDE Tn7 FP inh, Tn6 DDE FP, mABHD4 FP) | HTRA1 inh conf 68
COc1ccc(Sc2nc(-c3ccccn3)ncc2OC)cc1	HTRA1 inhibitor 62 | HTRA1 inh conf 54
Cc1ccc(NS(=O)(=O)c2cc(C(=O)Nc3cccc([N+](=O)[O-])c3)ccc2C)cc1	none
O=C1C(Cl)=C(NCc2ccco2)C(=O)c2ccccc21	none
